Assay results: ChEMBL document CHEMBL4354828, “Discovery of Taniborbactam (VNRX-5133): A Broad-Spectrum Serine- and Metallo-β-lactamase Inhibitor for Carbapenem-Resistant Bacterial Infections” (J Med Chem, 2020); call rule not given here
pIC50: −log10 of the molar value. Values after ≈ are worked out from the molar mass of the structure shown.

Legend:
[1] = Inhibition of bacterial IMP-1 using nitrocefin as substrate preincubated for 15 mins followed by susbtrate addition and measured after 10 mins by spectrophotometric method; set-up: species or system Bacteria
Escherichia coli [2] = test: Inhibition of NDM-1/CMY-6/OXA-1 in Escherichia coli CDC-0055 assessed as cefepime antibacterial activity at 8 ug/ml after 16 to 20 hrs by CLSI-based microbroth dilution method
Summary of the method: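 MDR β-lactamase-producing Gram-negative clinical isolates. […] MIC was reported as the inhibitor concentration that restores the partner's antibacterial activity.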

Klebsiella pneumoniae [3] = test: Effect on growth of Klebsiella pneumoniae UMM expressing SHV5/KPC-2/TEM-1 after 16 to 20 hrs by CLSI-based microbroth dilution method; type: organism-based; conditions: in vivo
Klebsiella pneumoniae [4] = test: Inhibition of VIM-1/VIM-2/VIM-4/NDM-1 in Klebsiella pneumoniae assessed as cefepime antibacterial activity at 4 ug/ml after 16 to 20 hrs by CLSI-based microbroth dilution method
[5] = Inhibition of bacterial AmpC using nitrocefin as substrate preincubated for 15 mins followed by susbtrate addition and measured after 10 mins by spectrophotometric method; set-up: species or system Bacteria
Chymotrypsin = Chymotrypsin (Homo sapiens, UniProt Q99895+P17538+P40313+Q6GPI1); test: Inhibition of human chymotrypsin at 100 uM; type: protein assay
Cytochrome P450 2C9 = Cytochrome P450 2C9 (Homo sapiens, UniProt P11712); test: Inhibition of human CYP2C9 at 100 uM; type: ADME
Coagulation factor X = Coagulation factor X (Homo sapiens, UniProt P00742); test: Inhibition of human factor Xa at 100 uM
Cytochrome P450 2C19 = Cytochrome P450 2C19 (Homo sapiens, UniProt P33261); test: Inhibition of human CYP2C19 at 100 uM; type: ADME
[6] = Inhibition of bacterial VIM-2 using nitrocefin as substrate preincubated for 15 mins followed by susbtrate addition and measured after 10 mins by spectrophotometric method; set-up: species or system Bacteria
Summary of the method: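 Purified β-lactamase inhibition. IC50 values are the average of duplicates unless otherwise indicated.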

[7] = biological target: Voltage-gated inwardly rectifying potassium channel KCNH2 (Homo sapiens, UniProt Q12809); test: Inhibition of human ERG at 100 uM
Klebsiella pneumoniae [8] = test: Inhibition of KPC-2/SHV12/TEM-1 in Klebsiella pneumoniae CDC-0361 assessed as meropenem antibacterial activity at 4 ug/ml after 16 to 20 hrs by CLSI-based microbroth dilution method (reference value: […] ug/ml)
[9] = Inhibition of bacterial SHV-5 using cefotaxime as substrate preincubated for 15 mins followed by susbtrate addition and measured after 10 mins by spectrophotometric method; set-up: species or system Bacteria
Klebsiella pneumoniae [10] = test: Antibacterial activity against Klebsiella pneumoniae UNT-065-1 expressing CTX-M14 infected in CD1 mouse assessed as log reduction in viable bacterial count in lung at 16 mg/kg, sc administered as single dose co-treated with 32 mg/kg cefepime and measured after 24 hrs post infection (reference value: 9.27 +/- 0.21); type: functional
Enterobacter cloacae [11] = test: Effect on growth of Enterobacter cloacae 144200 expressing p99 AmpC after 16 to 20 hrs by CLSI-based microbroth dilution method; type: organism-based; conditions: in vivo
Klebsiella pneumoniae [12] = test: Effect on growth of wild type Klebsiella pneumoniae CI 09 after 16 to 20 hrs by CLSI-based microbroth dilution method; type: organism-based
Klebsiella pneumoniae [13] = test: Inhibition of OXA-232/OXA-9/TEM-1A/CTX-M-15/OXA-1 in Klebsiella pneumoniae CDC-0066 assessed as cefepime antibacterial activity at 8 ug/ml after 16 to 20 hrs by CLSI-based microbroth dilution method (Rvb > […] ug/ml)
[14] = Cytotoxicity against human Proximal tubule epithelial cells up to 1000 ug/ml relative to control; type: cell-based
Klebsiella pneumoniae [15] = test: Inhibition of VIM-27/CTX-M-15/SHV-11/OXA-1 in Klebsiella pneumoniae CDC-0040 assessed as meropenem antibacterial activity at 4 ug/ml after 16 to 20 hrs by CLSI-based microbroth dilution method
Neutrophil elastase = Neutrophil elastase (Homo sapiens, UniProt P08246); test: Inhibition of human neutrophil elastase 2 at 100 uM
Escherichia coli [16] = test: Inhibition of TEM/CTX-M/SHV/Cephalosporinase in Escherichia coli CH1 assessed as cefepime antibacterial activity at 4 ug/ml after 16 to 20 hrs by CLSI-based microbroth dilution method (Rvb > […] ug/ml)
[17] = Cytotoxicity against human MRC5 cells assessed as growth inhibition at 256 ug/ml relative to control; type: cell-based; conditions: read-out: Activity
Interstitial collagenase = Interstitial collagenase (Homo sapiens, UniProt P03956); test: Inhibition of human MMP1 at 100 uM
Escherichia coli [18] = test: Inhibition of TEM/CTX-M/SHV/Cephalosporinase in Escherichia coli EC1552 assessed as cefepime antibacterial activity at 4 ug/ml after 16 to 20 hrs by CLSI-based microbroth dilution method (reference value: […] ug/ml)
[19] = tested on: Klebsiella pneumoniae ATCC BAA-1705; test: Inhibition of KPC-2 in Klebsiella pneumoniae ATCC BAA 1705 assessed as piperacillin antibacterial activity at 16 ug/ml after 16 to 20 hrs by CLSI-based microbroth dilution method (Rvb > […] ug/ml)
Klebsiella pneumoniae [20] = test: Inhibition of KPC-2/SHV12/TEM-1 in Klebsiella pneumoniae CDC-0361 assessed as piperacillin antibacterial activity at 16 ug/ml after 16 to 20 hrs by CLSI-based microbroth dilution method (Rvb > […] ug/ml)
Enterobacter cloacae [21] = test: Inhibition of VIM-1/VIM-2/VIM-4/NDM-1 in Enterobacter cloacae assessed as cefepime antibacterial activity at 4 ug/ml after 16 to 20 hrs by CLSI-based microbroth dilution method
Summary of the method: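 Panel of 14 clinical isolates expressing class B VIM- or NDM-type MBLs: E. coli (4), E. cloacae (2), K. pneumoniae (4), P. aeruginosa (1), A. baumannii (3).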

Escherichia coli [22] = test: Antibacterial activity against Escherichia coli UNT057-1 expressing CTX-M-15 infected in C3H/Hej mouse assessed as log reduction in viable bacterial counts in kidney at 8 mg/kg, sc bid co-treated with 16 mg/kg of cefepime and measured after 7 days (reference value: 7.25 +/- 0.16); type: functional
[23] = Cytotoxicity against mouse 3T3 cells assessed as growth inhibition at 256 ug/ml relative to control; type: cell-based; conditions: NIH3T3 cells, read-out: Activity
[24] = biological target: 72 kDa type IV collagenase (Homo sapiens, UniProt P08253); test: Inhibition of human MMP2 at 100 uM
Staphylococcus aureus = test: Effect on growth of wild type Staphylococcus aureus ATCC 29213 after 16 to 20 hrs by CLSI-based microbroth dilution method; type: organism-based
[25] = Cytotoxicity against human HeLa cells assessed as growth inhibition at 256 ug/ml relative to control; type: cell-based; conditions: read-out: Activity
[26] = biological target: Beta-lactamase VIM-2 (Pseudomonas aeruginosa) (UniProt Q9K2N0); test: Inhibition of VIM-2 in Pseudomonas aeruginosa assessed as meropenem antibacterial activity at 4 ug/ml after 16 to 20 hrs by CLSI-based microbroth dilution method (Rvb >= […] ug/ml)

72 kDa type IV collagenase, sequence (P08253 whole entry): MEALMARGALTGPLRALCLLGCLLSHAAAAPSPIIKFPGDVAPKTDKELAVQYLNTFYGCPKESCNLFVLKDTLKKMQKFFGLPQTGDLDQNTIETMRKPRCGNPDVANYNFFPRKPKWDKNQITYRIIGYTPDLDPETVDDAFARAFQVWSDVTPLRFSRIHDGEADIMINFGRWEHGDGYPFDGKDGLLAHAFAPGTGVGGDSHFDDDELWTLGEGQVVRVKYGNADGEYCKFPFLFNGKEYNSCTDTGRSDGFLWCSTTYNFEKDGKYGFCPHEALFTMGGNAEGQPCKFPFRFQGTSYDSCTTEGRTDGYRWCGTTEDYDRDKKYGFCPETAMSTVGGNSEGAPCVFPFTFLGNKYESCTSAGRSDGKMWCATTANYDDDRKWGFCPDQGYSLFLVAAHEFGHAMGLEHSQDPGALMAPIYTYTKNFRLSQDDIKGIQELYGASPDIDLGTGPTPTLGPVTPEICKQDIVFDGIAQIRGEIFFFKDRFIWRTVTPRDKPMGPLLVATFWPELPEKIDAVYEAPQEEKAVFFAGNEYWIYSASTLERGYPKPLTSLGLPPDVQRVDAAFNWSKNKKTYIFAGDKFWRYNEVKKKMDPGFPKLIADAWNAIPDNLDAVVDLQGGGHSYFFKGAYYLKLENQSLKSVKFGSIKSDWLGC
Cytochrome P450 2C19, sequence (P33261 whole entry): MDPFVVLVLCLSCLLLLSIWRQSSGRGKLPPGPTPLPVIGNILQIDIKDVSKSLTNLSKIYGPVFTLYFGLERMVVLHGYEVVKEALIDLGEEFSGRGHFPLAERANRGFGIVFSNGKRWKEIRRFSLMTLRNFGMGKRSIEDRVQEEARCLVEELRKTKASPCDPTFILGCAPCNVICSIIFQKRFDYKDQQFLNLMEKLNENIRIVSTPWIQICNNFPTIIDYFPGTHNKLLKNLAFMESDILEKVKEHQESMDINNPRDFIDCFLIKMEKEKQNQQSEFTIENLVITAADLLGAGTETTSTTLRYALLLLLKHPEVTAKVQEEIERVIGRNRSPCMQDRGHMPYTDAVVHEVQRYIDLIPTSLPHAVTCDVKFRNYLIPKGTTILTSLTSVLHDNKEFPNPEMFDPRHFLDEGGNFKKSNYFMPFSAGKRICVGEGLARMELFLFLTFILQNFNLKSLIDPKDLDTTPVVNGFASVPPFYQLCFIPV
Voltage-gated inwardly rectifying potassium channel KCNH2, sequence (Q12809 whole entry): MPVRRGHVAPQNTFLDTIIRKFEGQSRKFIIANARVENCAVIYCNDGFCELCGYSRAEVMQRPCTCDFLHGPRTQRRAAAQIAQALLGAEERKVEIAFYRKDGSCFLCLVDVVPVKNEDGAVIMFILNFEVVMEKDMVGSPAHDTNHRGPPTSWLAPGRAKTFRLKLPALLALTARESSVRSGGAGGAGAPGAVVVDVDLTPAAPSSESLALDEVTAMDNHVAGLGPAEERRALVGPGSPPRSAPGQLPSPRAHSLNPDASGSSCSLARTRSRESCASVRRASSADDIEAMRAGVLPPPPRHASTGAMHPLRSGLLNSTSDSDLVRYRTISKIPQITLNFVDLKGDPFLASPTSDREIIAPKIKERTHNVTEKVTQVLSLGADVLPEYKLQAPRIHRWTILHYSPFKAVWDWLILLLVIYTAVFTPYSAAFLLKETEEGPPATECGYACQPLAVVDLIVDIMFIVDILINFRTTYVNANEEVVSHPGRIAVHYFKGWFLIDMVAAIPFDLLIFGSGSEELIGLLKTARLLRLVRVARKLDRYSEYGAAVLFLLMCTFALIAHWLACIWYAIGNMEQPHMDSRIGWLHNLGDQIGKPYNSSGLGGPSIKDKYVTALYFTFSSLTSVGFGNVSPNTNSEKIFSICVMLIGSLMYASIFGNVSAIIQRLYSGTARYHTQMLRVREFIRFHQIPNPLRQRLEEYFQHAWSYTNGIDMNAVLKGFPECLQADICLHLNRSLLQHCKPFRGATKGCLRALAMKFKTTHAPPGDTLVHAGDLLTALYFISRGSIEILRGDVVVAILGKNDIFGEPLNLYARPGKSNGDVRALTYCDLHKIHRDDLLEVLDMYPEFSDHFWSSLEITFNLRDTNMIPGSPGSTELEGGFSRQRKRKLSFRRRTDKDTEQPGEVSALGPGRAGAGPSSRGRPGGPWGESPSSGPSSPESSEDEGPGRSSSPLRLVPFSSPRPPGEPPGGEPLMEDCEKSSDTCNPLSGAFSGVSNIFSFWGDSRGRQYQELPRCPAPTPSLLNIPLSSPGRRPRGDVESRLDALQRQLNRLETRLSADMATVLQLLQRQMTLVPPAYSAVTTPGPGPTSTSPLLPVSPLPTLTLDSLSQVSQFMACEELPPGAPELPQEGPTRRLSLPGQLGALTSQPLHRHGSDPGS
Coagulation factor X, sequence (P00742 41-179 limits assumed): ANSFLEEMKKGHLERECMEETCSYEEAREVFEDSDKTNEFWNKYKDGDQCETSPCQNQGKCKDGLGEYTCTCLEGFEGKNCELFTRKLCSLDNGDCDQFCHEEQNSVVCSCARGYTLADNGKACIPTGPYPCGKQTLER
Coagulation factor X, sequence (P00742 235-488 limits assumed): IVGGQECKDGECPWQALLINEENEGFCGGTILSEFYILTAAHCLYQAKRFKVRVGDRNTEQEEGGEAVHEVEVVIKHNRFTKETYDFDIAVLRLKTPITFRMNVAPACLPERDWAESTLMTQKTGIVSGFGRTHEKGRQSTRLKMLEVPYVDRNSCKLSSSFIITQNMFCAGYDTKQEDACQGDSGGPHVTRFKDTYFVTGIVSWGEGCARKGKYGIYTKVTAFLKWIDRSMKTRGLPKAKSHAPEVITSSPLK
Cytochrome P450 2C9, sequence (P11712 whole entry): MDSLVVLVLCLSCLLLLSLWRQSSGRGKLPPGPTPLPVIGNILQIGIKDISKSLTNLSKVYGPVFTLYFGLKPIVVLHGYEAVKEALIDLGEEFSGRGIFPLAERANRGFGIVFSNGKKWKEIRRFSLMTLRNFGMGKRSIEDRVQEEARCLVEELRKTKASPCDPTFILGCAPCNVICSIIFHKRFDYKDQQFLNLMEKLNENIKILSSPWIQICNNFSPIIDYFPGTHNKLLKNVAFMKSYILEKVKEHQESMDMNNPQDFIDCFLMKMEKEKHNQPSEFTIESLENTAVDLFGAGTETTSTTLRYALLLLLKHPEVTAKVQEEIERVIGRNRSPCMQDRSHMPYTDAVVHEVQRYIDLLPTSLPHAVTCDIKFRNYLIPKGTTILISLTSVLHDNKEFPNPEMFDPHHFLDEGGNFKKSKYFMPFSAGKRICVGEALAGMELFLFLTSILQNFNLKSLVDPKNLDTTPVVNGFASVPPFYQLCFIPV
Interstitial collagenase, sequence (P03956 whole entry): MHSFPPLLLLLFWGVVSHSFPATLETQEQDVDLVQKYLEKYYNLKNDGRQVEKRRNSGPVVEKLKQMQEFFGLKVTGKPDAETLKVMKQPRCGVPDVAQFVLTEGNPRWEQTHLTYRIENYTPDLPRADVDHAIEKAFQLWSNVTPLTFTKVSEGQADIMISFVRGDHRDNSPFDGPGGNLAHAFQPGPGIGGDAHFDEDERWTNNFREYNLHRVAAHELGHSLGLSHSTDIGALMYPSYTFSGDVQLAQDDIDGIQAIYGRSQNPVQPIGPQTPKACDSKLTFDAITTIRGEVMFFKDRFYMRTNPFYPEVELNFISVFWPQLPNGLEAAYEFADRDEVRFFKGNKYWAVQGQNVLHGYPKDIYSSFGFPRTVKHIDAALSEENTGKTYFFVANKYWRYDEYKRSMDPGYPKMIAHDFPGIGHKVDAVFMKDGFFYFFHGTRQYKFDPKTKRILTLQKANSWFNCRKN
Neutrophil elastase, sequence (P08246 whole entry): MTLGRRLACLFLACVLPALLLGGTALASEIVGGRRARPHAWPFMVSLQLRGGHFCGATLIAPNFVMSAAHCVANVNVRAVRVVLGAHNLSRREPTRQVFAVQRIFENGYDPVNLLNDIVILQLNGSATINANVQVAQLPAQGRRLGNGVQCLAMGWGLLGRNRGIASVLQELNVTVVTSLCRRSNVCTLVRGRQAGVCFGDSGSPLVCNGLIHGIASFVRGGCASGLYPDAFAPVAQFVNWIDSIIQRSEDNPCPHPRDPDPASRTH

NCCN[C@H]1CC[C@H](CC(=O)N[C@H]2Cc3cccc(C(=O)O)c3OB2O)CC1
pIC50 [1]: 4.40
MIC (Escherichia coli [2]): 2 µg/mL (≈ 5.14 µM)
MIC (Klebsiella pneumoniae [3]): > 128 µg/mL
MIC50 (Klebsiella pneumoniae [4]): 1 µg/mL (≈ 2.57 µM)
MIC90 (Klebsiella pneumoniae [4]): 4 µg/mL (≈ 10.3 µM)
pIC50 [5]: 7.49
inhibition (INH) (Chymotrypsin): Not Active
inhibition (INH) (Cytochrome P450 2C9): Not Active
inhibition (INH) (Coagulation factor X): Not Active
inhibition (INH) (Cytochrome P450 2C19): Not Active
pIC50 [6]: 7.70
inhibition (INH) [7]: Not Active
MIC (Klebsiella pneumoniae [8]): 0.015 µg/mL (≈ 0.0385 µM)
pIC50 [9]: 9.40
Activity (Klebsiella pneumoniae [10]): 4.51 log10CFU
MIC (Enterobacter cloacae [11]): > 128 µg/mL
MIC (Klebsiella pneumoniae [12]): > 128 µg/mL
MIC (Klebsiella pneumoniae [13]): 2 µg/mL (≈ 5.14 µM)
Activity [14]: Non-Toxic
MIC (Klebsiella pneumoniae [15]): 8 µg/mL (≈ 20.6 µM)
inhibition (INH) (Neutrophil elastase): Not Active
MIC (Escherichia coli [16]): < 0.125 µg/mL
inhibition at 256 ug/ml [17]: < 20%
inhibition (INH) (Interstitial collagenase): Not Active
MIC (Escherichia coli [18]): 0.5 µg/mL (≈ 1.28 µM)
MIC [19]: 4 µg/mL (≈ 10.3 µM)
MIC (Klebsiella pneumoniae [20]): 1 µg/mL (≈ 2.57 µM)
MIC50 (Enterobacter cloacae [21]): 1 µg/mL (≈ 2.57 µM)
MIC90 (Enterobacter cloacae [21]): 4 µg/mL (≈ 10.3 µM)
Activity (Escherichia coli [22]): 4.87 log10CFU
inhibition at 256 ug/ml [23]: < 20%
inhibition (INH) [24]: Not Active
MIC (Staphylococcus aureus): > 128 µg/mL
inhibition at 256 ug/ml [25]: < 20%
MIC [26]: 0.06 µg/mL (≈ 0.154 µM)

NC(=O)[C@@H]1CC[C@@H]2CN1C(=O)N2OS(=O)(=O)O [AVIBACTAM]
pIC50 [1]: < 4.00
MIC (Escherichia coli [2]): 16 µg/mL (≈ 60.3 µM)
MIC50 (Klebsiella pneumoniae [4]): > 32 µg/mL
MIC90 (Klebsiella pneumoniae [4]): > 32 µg/mL
pIC50 [5]: 7.80
pIC50 [6]: < 4.00
MIC (Klebsiella pneumoniae [8]): 0.015 µg/mL (≈ 0.0566 µM)
MIC (Klebsiella pneumoniae [13]): 1 µg/mL (≈ 3.77 µM)
MIC (Klebsiella pneumoniae [15]): > 16 µg/mL
MIC [19]: 4 µg/mL (≈ 15.1 µM)
MIC (Klebsiella pneumoniae [20]): 2 µg/mL (≈ 7.54 µM)
MIC50 (Enterobacter cloacae [21]): > 32 µg/mL
MIC90 (Enterobacter cloacae [21]): > 32 µg/mL
